Laboratory results: paper PMC3009390 (Chemical biology & drug design, 2010)
Values belong to the molecule of their own block, whether it stands above or below them.

Legend:
RA = conditions: ref [41]; cited from earlier work
CD58 protein = assay: 1D NMR titration: binding of peptides to CD58 protein; conditions: pH 7.0, 90% H2O/10% D2O, 291 K, 700 MHz, protein:peptide 1:80
Summary of the method: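 Recombinant CD58 extracellular domain was titrated in 10 µL aliquots into an NMR tube holding the test peptide. A 1D spectrum was recorded at each protein:peptide ratio from 1:1000 to 1:80 on a 700 MHz instrument at 291 K. Sample pH was set to 7.0 with NaOD in D2O. A control peptide was run the same way.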

[1] = test system: CD58 protein on Caco-2 cells; assay: Fluorescence microscopy of binding to Caco-2 cells; type: cell-based, human; conditions: fixed Caco-2 cells, about 2 h incubation, magnification 20×

Molecule: QYMRADEADSTLR [CII-3]
RA suppression activity (RA): does not exhibit any RA suppression activity

binding to CD58 protein by 1D NMR (CD58 protein): does not bind to protein CD58
change of peptide 1D NMR amide resonances on adding CD58 (CD58 protein): no indication of amide resonances
Molecule: KGKTDAISVKAI-NH2 [control peptide]

Molecule: O=C1OC2(c3ccc(O)cc3Oc3cc(O)ccc32)c2ccc(N=C=S)cc21 [FITC, Fluoresceineisothiocyanate]
binding observed by fluorescence microscopy [1]: non-specific binding of FITC was observed
